The record followed here is ChEMBL document CHEMBL4390647, “Efficient click chemistry towards novel 1H-1,2,3-triazole-tethered 4H-chromene-d-glucose conjugates: Design, synthesis and evaluation of in vitro antibacterial, MRSA and antifungal activities” (Eur J Med Chem, 2019).

One series has as its system Escherichia coli. The series can be described thus: Antibacterial activity against Escherichia coli ATCC 25922 measured after 18 to 20 hrs by microbroth dilution method. The format is functional. The method, boiled down: (§1)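 Inoculum from a 4–6-h broth adjusted to 0.5 McFarland, final 5 × 10⁵ CFU/mL. Incubation at 35°C for 18–20 h. MIC taken as the lowest concentration giving complete inhibition of visible growth; three experiments.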
A general note: In broth dilution the organism is exposed to a series of concentrations in liquid medium.

The next series has as its system Salmonella typhimurium. The experiment in a line: Antibacterial activity against Salmonella typhimurium ATCC 14028 measured after 18 to 20 hrs by microbroth dilution method. The format is functional, Salmonella enterica subsp. enterica serovar Typhimurium. Conditions: Salmonella enterica. The method, boiled down: as §1
The subject of a further series is Pseudomonas aeruginosa. The series can be described thus: Antibacterial activity against Pseudomonas aeruginosa […] measured after 18 to 20 hrs by microbroth dilution method. The format is functional. The method, boiled down:
as §1

Series [1] relates to Staphylococcus aureus. The series can be described thus: Antibacterial activity against Staphylococcus aureus MRSA198 clinical isolate-3 measured after 18 to 20 hrs by microbroth dilution method. Type of series: functional. Conditions: MRSA198 isolate-3.
The subject of series [2] is Staphylococcus aureus. The series can be described thus: Antibacterial activity against Staphylococcus aureus MRSA198 clinical isolate-2 measured after 18 to 20 hrs by microbroth dilution method. The format is functional. Conditions: MRSA198 isolate-2.
Another series has as its system Klebsiella pneumoniae. The series can be described thus: Antibacterial activity against measured after Klebsiella pneumoniae ATCC 4352 measured after 18 to 20 hrs by microbroth dilution method. The format is functional. The method, boiled down: as §1
A further series deals with Bacillus subtilis. The experiment in a line: Antibacterial activity against Bacillus subtilis ATCC 11774 after 18 to 20 hrs by microbroth dilution method. Type of series: functional. A digest of the protocol:
as §1

A further series has as its system Aspergillus flavus. The series can be described thus: Antifungal activity against Aspergillus flavus ATCC 204304 measured after 72 hrs by agar dilution method. The format is functional. As to conditions: ATCC 204304, 72 h. A digest of the protocol:
(§2)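 Agar dilution on Sabouraud dextrose agar, with compounds at […] to 0.78 μM in twofold steps. Fungal suspensions at 10 CFU/mL as printed were applied to the compound-containing plates. Incubation at 35°C; MIC read after 72 h. Three experiments.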
A general note: Agar dilution tests growth on a series of plates holding different concentrations.

In series [3] the test system is Candida albicans. The experiment in a line: Antifungal activity against Candida albicans ATCC 7754 after 72 hrs by agar dilution method. As to conditions: ATCC 7754, 72 h. The format is functional. The method, boiled down:
as §2

Series [4] has as its system Aspergillus niger. The series can be described thus: Antifungal activity against Aspergillus niger ATCC 439 measured after 72 hrs by agar dilution method. Conditions: ATCC 439, 72 h. Type of series: functional. A digest of the protocol: as §2
The subject of series [5] is Staphylococcus epidermidis. The series can be described thus: Antibacterial activity against Staphylococcus epidermidis ATCC 12228 after 18 to 20 hrs by microbroth dilution method. The format is functional. A digest of the protocol:
as §1

Series [6] relates to Staphylococcus aureus. The series can be described thus: Antibacterial activity against Staphylococcus aureus MRSA198 clinical isolate-1 measured after 18 to 20 hrs by microbroth dilution method. Type of series: functional. Conditions: MRSA198 isolate-1.
A short description of series [7]: Cytotoxicity against mouse RAW264.7 cells assessed as growth inhibition at 50 ug/mL after 120 hrs by MTT assay relative to control. Type of series: cell-based. As to conditions: read-out: GI. A digest of the protocol: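 RAW 264.7 mouse macrophages were seeded at 25,000 cells/well and left to attach overnight. Compound in DMSO was added from a 200× concentrate, in duplicate wells, to a 50 μg/mL test level; DMSO served as control. Exposure 120 h at 37°C in 5% CO₂. MTT (4 mg/mL in PBS) was added for 4 h, formazan dissolved in DMSO, and absorbance read at 560 nm. Viability expressed as % of untreated cells, mean ± SE of at least three independent experiments.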
(In general: Tetrazolium dyes change colour on reduction, which living cells bring about.)

Another series concerns Saccharomyces cerevisiae. The series can be described thus: Antifungal activity against Saccharomyces cerevisiae SH 20 after 72 hrs by agar dilution method. The format is functional. As to conditions: SH 20, 72 h. The method, boiled down: as §2
For series [8], the system named is Staphylococcus aureus. The series can be described thus: Antibacterial activity against Staphylococcus aureus ATCC 11632 after 18 to 20 hrs by microbroth dilution method. The format is functional. The method, boiled down: as §1
The test system of series [9] is Aspergillus niger. The series can be described thus: Antifungal activity against Aspergillus niger NCIM1196 by standard agar method. The format is functional.
In series [10] the test system is Candida albicans. The series can be described thus: Antifungal activity against Candida albicans NCIM3471 by standard agar method. Type of series: functional.

Converted amounts (≈) assume the structure as drawn.

Consider `CC(=O)OC[C@H]1O[C@@H](n2cc(COc3ccc4c(c3)OC(N)=C(C#N)C4c3ccc(Br)cc3)nn2)[C@H](OC(C)=O)[C@@H](OC(C)=O)[C@@H]1OC(C)=O` (some centres undefined), for which the minimum inhibitory concentration (MIC) against Escherichia coli worked out at 100 µM (≈ 75.5 µg/mL); in the series with Salmonella typhimurium, 200 µM (≈ 151 µg/mL); in the series on Pseudomonas aeruginosa, 25 µM (≈ 18.9 µg/mL); in the series on Staphylococcus aureus [1], 12.5 µM (≈ 9.43 µg/mL); with Staphylococcus aureus [2], 12.5 µM (≈ 9.43 µg/mL); in the series with Klebsiella pneumoniae, 200 µM (≈ 151 µg/mL). In addition, the MIC in the series with Bacillus subtilis amounted to 200 µM (≈ 151 µg/mL); with Aspergillus flavus it was 200 µM (≈ 151 µg/mL); in the series on Candida albicans [3], 3.12 µM (≈ 2.35 µg/mL); in the series with Aspergillus niger [4], 3.12 µM (≈ 2.35 µg/mL); in series [5] it was 100 µM (≈ 75.5 µg/mL); in the series on Staphylococcus aureus [6], 12.5 µM (≈ 9.43 µg/mL). Also, the MIC in the series on Saccharomyces cerevisiae was determined as 1.56 µM (≈ 1.18 µg/mL); in the series with Staphylococcus aureus [8], 25 µM (≈ 18.9 µg/mL). In addition, in [7], the inhibition at 120 h, 50 ug/mL worked out at 25.3%.
With `COc1cccc(C2C(C#N)=C(N)Oc3cc(OCc4cn([C@@H]5O[C@H](COC(C)=O)[C@@H](OC(C)=O)[C@H](OC(C)=O)[C@H]5OC(C)=O)nn4)ccc32)c1OC` (some centres undefined), the minimal inhibitory concentration (MIC) came out at 200 µM (≈ 147 µg/mL) against Escherichia coli; 12.5 µM (≈ 9.2 µg/mL) against Salmonella typhimurium; 12.5 µM (≈ 9.2 µg/mL) against Pseudomonas aeruginosa; 12.5 µM (≈ 9.2 µg/mL) against Staphylococcus aureus [1]; 12.5 µM (≈ 9.2 µg/mL) against Staphylococcus aureus [2]; 25 µM (≈ 18.4 µg/mL) in the series with Klebsiella pneumoniae. For the same compound, the MIC came out at 12.5 µM (≈ 9.2 µg/mL) with Bacillus subtilis; 25 µM (≈ 18.4 µg/mL) against Aspergillus flavus; 100 µM (≈ 73.6 µg/mL) with Candida albicans [3]; 25 µM (≈ 18.4 µg/mL) with Aspergillus niger [4]; 25 µM (≈ 18.4 µg/mL) in [5]; 12.5 µM (≈ 9.2 µg/mL) in the series on Staphylococcus aureus [6]. Moreover, the MIC against Saccharomyces cerevisiae stood at 200 µM (≈ 147 µg/mL); with Staphylococcus aureus [8], 12.5 µM (≈ 9.2 µg/mL). Moreover, the inhibition at 120 h, 50 ug/mL in [7] stood at 31.1%.
In the case of `CC(=O)OC[C@H]1O[C@@H](n2cc(COc3ccc4c(c3)OC(N)=C(C#N)C4c3cccc([N+](=O)[O-])c3)nn2)[C@H](OC(C)=O)[C@@H](OC(C)=O)[C@@H]1OC(C)=O` (some centres undefined), the minimum inhibitory concentration (MIC) with Escherichia coli was 50 µM (≈ 36 µg/mL); in the series on Salmonella typhimurium, 400 µM (≈ 288 µg/mL); in the series with Pseudomonas aeruginosa, 12.5 µM (≈ 9.01 µg/mL); with Staphylococcus aureus [1], 3.12 µM (≈ 2.25 µg/mL); against Staphylococcus aureus [2], 6.25 µM (≈ 4.5 µg/mL); against Bacillus subtilis, 50 µM (≈ 36 µg/mL). In addition, the minimum inhibitory concentration (MIC) turned out to be 50 µM (≈ 36 µg/mL) against Aspergillus flavus; 200 µM (≈ 144 µg/mL) in the series with Candida albicans [3]; 12.5 µM (≈ 9.01 µg/mL) against Aspergillus niger [4]; 400 µM (≈ 288 µg/mL) in [5]; 1.56 µM (≈ 1.12 µg/mL) against Staphylococcus aureus [6]; 6.25 µM (≈ 4.5 µg/mL) in the series with Saccharomyces cerevisiae. The same compound gave an MIC with Staphylococcus aureus [8] of 3.12 µM (≈ 2.25 µg/mL). Besides, in series [7], the inhibition at 120 h, 50 ug/mL turned out to be 15.6%.
For `COc1ccccc1C1C(C#N)=C(N)Oc2cc(OCc3cn([C@@H]4O[C@H](COC(C)=O)[C@@H](OC(C)=O)[C@H](OC(C)=O)[C@H]4OC(C)=O)nn3)ccc21` (some centres undefined), the minimum inhibitory concentration (MIC) was determined as 400 µM (≈ 282 µg/mL) in the series on Escherichia coli; 6.25 µM (≈ 4.41 µg/mL) in the series on Salmonella typhimurium; 3.12 µM (≈ 2.2 µg/mL) in the series on Pseudomonas aeruginosa; 200 µM (≈ 141 µg/mL) against Staphylococcus aureus [1]; 400 µM (≈ 282 µg/mL) in the series with Staphylococcus aureus [2]; 3.12 µM (≈ 2.2 µg/mL) against Klebsiella pneumoniae. In addition, the minimum inhibitory concentration (MIC) was 400 µM (≈ 282 µg/mL) in the series on Aspergillus flavus; 200 µM (≈ 141 µg/mL) against Candida albicans [3]; 1.56 µM (≈ 1.1 µg/mL) in the series on Aspergillus niger [4]; 6.25 µM (≈ 4.41 µg/mL) in series [5]; 400 µM (≈ 282 µg/mL) with Staphylococcus aureus [6]; 100 µM (≈ 70.6 µg/mL) against Saccharomyces cerevisiae. In the series on Staphylococcus aureus [8], this compound returned an MIC of 50 µM (≈ 35.3 µg/mL). Also, in [7], the inhibition at 120 h, 50 ug/mL turned out to be 22.1%.
Consider `CCOC(=O)c1cc2ccc(OCc3cn(Cc4ccc(F)cc4)nn3)cc2oc1=O`, for which the MIC against Aspergillus niger [9] was found to be 25 µg/mL (≈ 59 µM); against Candida albicans [10], 12.5 µg/mL (≈ 29.5 µM).
As to `COc1ccc(C2C(C#N)=C(N)Oc3cc(OCc4cn([C@@H]5O[C@H](COC(C)=O)[C@@H](OC(C)=O)[C@H](OC(C)=O)[C@H]5OC(C)=O)nn4)ccc32)cc1` (some centres undefined), the MIC with Escherichia coli stood at 200 µM (≈ 141 µg/mL); against Salmonella typhimurium it was 1.56 µM (≈ 1.1 µg/mL); in the series with Pseudomonas aeruginosa, 100 µM (≈ 70.6 µg/mL); in the series on Staphylococcus aureus [1] it was 12.5 µM (≈ 8.82 µg/mL); with Staphylococcus aureus [2], 12.5 µM (≈ 8.82 µg/mL); in the series with Bacillus subtilis, 12.5 µM (≈ 8.82 µg/mL). In addition, the MIC with Aspergillus flavus turned out to be 12.5 µM (≈ 8.82 µg/mL); in the series with Candida albicans [3], 1.56 µM (≈ 1.1 µg/mL); with Aspergillus niger [4], 200 µM (≈ 141 µg/mL); in series [5] it was 200 µM (≈ 141 µg/mL); with Staphylococcus aureus [6], 12.5 µM (≈ 8.82 µg/mL); against Saccharomyces cerevisiae, 12.5 µM (≈ 8.82 µg/mL). In the series with Staphylococcus aureus [8], 25 µM (≈ 17.6 µg/mL) was the least that counted as inhibitory (MIC). In addition, in series [7], the inhibition at 120 h, 50 ug/mL stood at 29.6%.

Broadly, the MIC is the lowest concentration found to suppress growth. The low end stands for greater potency, the high end for weaker potency.
